Measurements taken from ChEMBL document CHEMBL4811300, “Design, synthesis, and biological evaluation of novel bifunctional thyrointegrin antagonists for neuroblastoma” (Bioorg Med Chem, 2021).

Legend:
SK-N-FI [1] = experiment: Antitumor activity against human SK-N-FI cells xenografted in Ncr nude mouse assessed as increase in necrotic cells in tumor at 3 mg/kg, sc dosed daily up to 20 days by H and E staining based light microscopic analysis relative to control; format: functional; settings: time day <=20
Method in brief: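 SK-N-F1 cells (2 million per implant) were grown in mice (4 per group) until tumors reached 500 mm³. Mice were then dosed at 3 mg/kg s.c. once daily for 20 days against PBS vehicle; the methods section states 21 days. Harvested tumors were fixed in 10% formalin for at least 48 h, paraffin-embedded, sectioned and H&E stained. Necrosis, fibrosis and debris area was scored microscopically at 4X, 10X and 40X.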

SK-N-FI [2] = experiment: Antitumor activity against human SK-N-FI cells xenografted in Ncr nude mouse assessed as reduction of tumor weight at 3 mg/kg, sc dosed daily up to 20 days relative to control; format: functional; set-up: scale not given: the % may be the effect or the level left; settings: time day <=20
Method in brief: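 SK-N-F1 xenografts: 2 million cells per implant, 4 mice per group, with treatment starting once tumors reached 500 mm³. Dosing was 3 mg/kg s.c. once daily for 20 days (the methods say 21) against PBS vehicle control. Animals were sacrificed at study end, and tumors were excised and weighed.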

[3] = Drug uptake in human SK-N-F1 cells at 10 uM measured upto 60 mins by LC-MS/MS analysis; format: ADME, cell-based; settings: sk-n-fi, 1 h
Method in brief: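 SK-N-F1 cells (~1M) were exposed to compound at 10 uM per the figure legend; the methods text gives 1 µM. Incubation lasted 15, 30 and 60 min. Cells were washed with PBS, pelleted at 5,000g for 10 min, homogenized in acetonitrile and extracted. The residue was reconstituted in acetonitrile/water 80/20. Quantification was by LC-MS/MS (positive ESI MRM) against 1–1000 ng/mL standards.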

Row | SMILES | Activity (SK-N-FI [1]) | Activity (SK-N-FI [2]) | Drug uptake [3]
1 | N=C(N)NCc1ccc(OCCOCCOCCOCCOCCOCCOCCOCCN2CCN(CCCOc3c(I)cc(Oc4c(I)cc(CC(=O)O)cc4I)cc3I)CC2)cc1 | 98% | 90% | 
2 | CC(C)(C)OC(=O)NCc1ccc(OCCOCCOCCOCCOCCOCCOCCn2cc(COc3c(I)cc(Oc4c(I)cc(CC(=O)O)cc4I)cc3I)nn2)cc1 |  |  | Active
3 | N=C(N)NCc1cccc(I)c1 [IOBENGUANE] |  |  | Active
